Measurements as given in the EternaBench riboswitch data.

System: MS2 coat protein
Assay: apparent Kd, MS2 coat protein; higher = weaker binding; RNA-MaP array; FMN 200 µM where present
How it was run: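 Stalled E. coli RNA polymerase produced the designs on Illumina sequencing-chip clusters. SNAP-549-labelled MS2 coat protein was added from 0.7 or 1.5 nM, doubling to 3 µM, without and then with constant ligand, in 100 mM Tris-HCl pH 7.5, 80 mM KCl, 4 mM MgCl2, BSA, DTT, yeast tRNA and Tween-20. The apparent Kd is the median of filtered per-cluster fits of green signal normalised to red-channel RNA signal and control-cluster median Fmax.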

[1] = designed as: ON switch for flavin mononucleotide, no ligand
[2] = ligand present: flavin mononucleotide, designed as: ON switch for flavin mononucleotide
[3] = designed as: OFF switch for flavin mononucleotide, no ligand
[4] = ligand present: flavin mononucleotide, designed as: OFF switch for flavin mononucleotide

Sequence | apparent Kd [1] | apparent Kd [2] | apparent Kd [3] | apparent Kd [4]
AAGAAACAUGAGGAUCACCCAUGUAGAAAUAUGGGAGGAUAUACGAAGACGAAAGUCAAAGUAGAAGGCCUAAAAG | 94.6 nM | 27.7 nM |  | 
AAGAAACAUGAGGAUCACCCAUGUGAGGAUAUACGAUGCUAAGCGUAAGCUUAGUAUCGUAGAAGGCACAAAGG |  |  | 131 nM | 311 nM
AAGAAACAUGAGGAUCACCCAUGUGAGGAUAUGAUGCGAAUUAUGUAUGUAGUAAGCAUCAGAAGGCACAAAGG |  |  | 127 nM | 203 nM
AAGAAGCUCACAGGAUAUCAGUAUAUGCGAUCUAGCGUAUUAAUGAACUGCUGAGAAGGGUGAGACAUGAGGAUCACCCAUGUA | 23.3 nM | 62.2 nM |  | 
AAGAAGUCAGGAUAUCCAGCUCGUCACUUGCGUGAUGAGUUGGAGAAGGGACAUGAGGAUCACCCAUGUAAAGA |  |  | 56.1 nM | 49.3 nM
AAGAAGUCAGGAUAUGCUGCUCGUCACUUGCGUGAUGAGUAGCAGAAGGGACAUGAGGAUCACCCAUGUAAAGC |  |  | 44 nM | 52.4 nM
AAGAAGUGAGGAUAUACAUGAGGAUCACCCAUGUUAAGAAGAAUUUUAGAGAAAGAAGGUAGAAGGCACAAGAA |  |  | 49.5 nM | 47.1 nM
AAGAAGUGAGGAUAUGCUGACAAUAUGAAGACUUGAGGUAUGCAGAAGGCACAUGAGGAUCACCCAUGUAAGAA |  |  | 30 nM | 29.7 nM
AAGAAGUGAGGAUAUGCUGCUCGUCACUUGCGUGAUGAGUAGCAGAAGGCACAUGAGGAUCACCCAUGUGAAAA |  |  | 26 nM | 43.3 nM
AAGACGUGGGAAGGAUAUCUGGAAUAUCGGUCGAGAGAAGGUCCCUCGACAUGAGGAUCACCCAUGUAACACGGUCUACCGUGG | 472 nM | 280 nM |  | 
AAGAGCGAUUCUCCCUUCCUACAUGAGGAUCACCCAUGUACGAGAAGGCGCCGUUUAUACAACGGUGAGGAUAUCGUGCGUUAC |  |  | 4.49 nM | 4.7 nM
AAGCAAGCAGGGAUGCUUCGUAGGGAGGAUAUCUGACUGGGCGGACAUGAGGAUCACCCAUGUACAGAGAAGGCCCAAAACAAC |  |  | 376 nM | 61.6 nM
AAGCACUGAUAAUAAUGUAGAAAUACAUGAGGAUCACCCAUGUAGGAUAUCGUCAGGAAUACUGACGAGAAGGACAUACAGUGC |  |  | 16.2 nM | 24.7 nM
AAGCAGGGAGGAUAUACAUGGACACACAUUGGUGUAGAACUACAUGAGGAUCACCCAUGUAGAAGGCCCAAAUA |  |  | 52.9 nM | 71.5 nM
AAGCUGACAAUAAAUAACUCAAAUACAUGAGGAUCACCCAUGUAGGAUAUGCAGUGGAAUACACUGCAGAAGGACAUAGUCAGC |  |  | 13.6 nM | 21.9 nM
AAGGAUCGCACAGGAUAUCAUACAUGAGGAUCACCCAUGUCAGAAAACAAAUGAGAAGGGUGCGCAUUAAUUGCUUGUGAAGAA | 17.9 nM | 4.65 nM |  | 
AAGGGCGUGAUAACGCUCAUUAAAACAUGAGGAUCACCCAUGUAGGAUAUCCUACCGAAAUGGUAGGAGAAGGACAAGCAAUGA |  |  | 21.9 nM | 20.8 nM
AAGGUACGAGGAUAUACAUAGAUACAGAUACAUGUGGAUGUACAUGAGGAUCACCCAUGUAGAAGGCGUAUAUA |  |  | 300 nM | 318 nM
AAGUAGUGUGUGAGGAUAUUGGUGGAAUGACAUAUUAAGAAGGCACAUGAGGAUCACCCAUGUGGGAUGUCACG |  |  | 12.6 nM | 12.6 nM
AAGUCGACGGUGAGGAUAUAGGUCGAACGACAGAUCUAGAAGGCACAUGAGGAUCACCCAUGUGGGUAACGUCG |  |  | 19.6 nM | 28.4 nM
AAGUUGGUAGGAUAUACGUGCAAUUGGUGUGUCCGGAAAAAACAUGAGGAUCACCCAUGUAGAAGGACCAAAAA |  |  | 49.3 nM | 57.5 nM

Sequence | apparent Kd [1] | apparent Kd [2] | apparent Kd [3] | apparent Kd [4]
AAGUUUAACGAAGGAUAUGGUUACAUGAGGAUCACCCAUGUAUUUUUUGUGAUCUUGAAAUAGUUCCAGAAGGUCGUAUACAUA |  |  | 138 nM | 359 nM
AAGUUUUUACAAGGAUAUCAAUUGUUUCUAAAUUCAACAUGAGGAUCACCCAUGUAACAAUGGAGUGAGAAGGUGUGUUGGCAA | 86.8 nM | 141 nM |  | 
AAUAAACACACAGGAUAUAGCAUCGUCGUUAUGAACUUAAUGACGACGAUGCUAGAAGGGUGAACACAUGAGGAUCACCCAUGU | 211 nM | 35.6 nM |  | 
AAUAAACAUGAGGAUCACCCAUGUCAGGAUAUCCAUUUGUUUUUGUUGGUUUUUUUUUGGAGAAGGGACGCUUA |  |  | 87.3 nM | 63 nM
AAUAAACUCACAGGAUAUAGCAGAGAUCGCGUGAACUUACAGGCGACGAUGCUAGAAGGGUGACCACAUGAGGAUCACCCAUGU | 673 nM | 120 nM |  | 
AAUAAACUCACAGGAUAUAGCAGAGGUCGCCUGAACUUACAGGCGACGAUGCUAGAAGGGUGACCACAUGAGGAUCACCCAUGU | 825 nM | 136 nM |  | 
AAUAAACUCACAGGAUAUAGCAGAGGUCGCGUAAACUUACAGGCGACUAUGCUAGAAGGGUGACCACAUGAGGAUCACCCAUGU | 836 nM | 161 nM |  | 
AAUAAACUCACAGGAUAUAGCAUAAGUCGCGUGAACUUACAGGCGACUAUGCUAGAAGGGUGACCACAUGAGGAUCACCCAUGU | 805 nM | 158 nM |  | 
AAUAACAGAGGAUAUACUAUUUUAUGUAUUUAUUAUUUUAAACAUGAGGAUCACCCAUGUAGAAGGCUGAAUAA |  |  | 19.8 nM | 20.7 nM
AAUAACAGAGGAUAUACUAUUUUAUGUGUUUGUUAUUUUGAACAUGAGGAUCACCCAUGUAGAAGGCUGAUUGA |  |  | 47 nM | 44 nM
AAUAACAGAGGAUAUACUGUUUUAUGUGUUUAUUAUUUUGAACAUGAGGAUCACCCAUGUAGAAGGCUGAAUGA |  |  | 32.7 nM | 31.5 nM
AAUAUAAGAGCUGGAAAUAACUCAACAUGAGGAUCACCCAUGUAGGAUAUCAGCACGAUAAGUGCUGAGAAGGACAUCCAGCUC |  |  | 14.4 nM | 14.6 nM
AAUAUAAGAGCUGGUAAAUAACUCACAUGAGGAUCACCCAUGUAGGAUAUCAGCACGAUAAGUGCUGAGAAGGACAUCCAGCUC |  |  | 15.4 nM | 16.2 nM
AAUAUAGAAGGAUAUGCAGCCGUGAGCCAUAGAGGAGACGAACAUGAGGAUCACCCAUGUAGAAGGUCUCGAUU |  |  | 13.1 nM | 12.4 nM
AAUAUAGAGCUGGAAAUAAACUCAACAUGAGGAUCACCCAUGUAGGAUAUCAGCACGAUAAGUGCUGAGAAGGACAUCCAGCUC |  |  | 16.7 nM | 17.1 nM
AAUAUAGAGCUGGAAUAAAACACAACAUGAGGAUCACCCAUGUAGGAUAUCAGCACGAUAAGUGCUGAGAAGGACAUCCAGCUC |  |  | 14.7 nM | 14.2 nM
AAUAUGAGCUGGAAUAAAACCUUGACAUGAGGAUCACCCAUGUAGGAUAUCAGCACGAUAAGUGCUGAGAAGGACAACCAGCUC |  |  | 14.4 nM | 15.6 nM
AAUAUGUUGCAGAAGGUUAUAUUUAUUUAGUACCUCAUGACAUGAGGAUCACCCAUGUUAAUGUUGAAGGAUAUGCAAUAUAUU |  |  | 14.1 nM | 13.6 nM
AAUAUGUUGCAGAAGGUUAUUUUUAUAACGAUCCACUUGACAUGAGGAUCACCCAUGUAAUUGAUGAAGGAUAUGCAAUAUAUU |  |  | 6.69 nM | 6.69 nM
AAUCCACAUGAGGAUCACCCAUGUCAGGAUAUUGUUACUAGAGCGCACCUGUGUUCUACGAGAAGGGACUAAAC |  |  | 12 nM | 12.2 nM
AAUCCACAUGAGGAUCACCCAUGUGAGGAUAUGAUACUAUGUACUUCGGUACAUAGUAUCAGAAGGCACAGGUC |  |  | 23.6 nM | 51.6 nM
